This note sets out measurements from ChEMBL document CHEMBL2021869, “Pharmacological evaluation of a novel cyclic phosphatidic acid derivative 3-S-cyclic phosphatidic acid (3-S-cPA)” (Bioorg Med Chem, 2012).

In data set [1] the target is Autotaxin (Bos taurus) (UniProt A1A4K5). The data set is described as follows: Inhibition of ATX in fetal bovine serum using FS-3 as substrate at 10 uM after 2 hrs by fluorescence assay. In a few lines: (§1)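 ATX source: fetal bovine serum, mixed with compound in 0.1% BSA and 1 µM FS-3 in Tris-HCl pH 8.0 buffer (1 mM CaCl2, 1 mM MgCl2, 5 mM KCl, 140 mM NaCl). Fluorescence (485/530 nm) read before and after 2 h at 37 °C; pre-incubation value subtracted, normalized to vehicle as percent inhibition; triplicate wells, mean ± S.E.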

Data set [2] shares this target. The data set is described as follows: Inhibition of ATX in fetal bovine serum using FS-3 as substrate at 0.1 to 10 uM after 2 hrs by fluorescence assay. An outline of the steps:
as §1

The nature of data set [3]: Lipophilicity, Log P of the compound. Format: physicochemical. The note with it: octanol/water.
The test system of data set [4] is Rattus norvegicus. The data set is described as follows: Antinociceptive activity in Wistar rat assessed as somato-somatic C-reflex at 0.2 mg/kg, iv by electromyogram analysis relative to control. Format: functional. An outline of the steps: (§2)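 Anesthetised adult male Wistar rats (310–370 g; pentobarbital 50 mg/kg ip); jugular vein catheter for iv dosing at 0.2 mg/kg, blood pressure and heart rate monitored, end-tidal CO2 kept near 3.0%. Reflex EMG evoked by single shocks, averaged over ~50 trials at 3-s intervals; response area expressed as percent of control size 0–15 min before injection; mean ± S.E.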

Data set [5] deals with Autotaxin (Homo sapiens) (UniProt Q13822). Briefly: Inhibition of ATX-mediated human MDA-MB-231 cell migration at 10 uM after 8 hrs by Cyto Fluor spectrophotometry relative to lysophosphatidyl choline. In a few lines:
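Calcein-AM-stained MDA-MB-231 cells (4 × 10^5 cells/mL in DMEM with 0.1% fatty-acid-free BSA) placed in upper wells over 8-µm pore membranes; lower wells held 200 µM LPC plus 10 µM compound. Incubated 8 h at 37 °C; non-migrated cells wiped off, migrated-cell fluorescence read at 485/530 nm. Percent of LPC-only control; triplicate wells, ≥3 independent experiments.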

Data set [6] has as its system Rattus norvegicus. Briefly: Antinociceptive activity in Wistar rat assessed as reduction in A-reflex at 0.2 mg/kg, iv by electromyogram analysis relative to control. Format: functional, organism-based. More on the design: dose 0.2 mg/kg. An outline of the steps:
as §2

In data set [7] the test system is Rattus norvegicus. The data set is described as follows: Neuroprotective effect against transient cerebral ischemia-induced delayed neuronal death in Wistar rat hippocampal CA1 region assessed as decrease in GFAP accumulation at 180 ug/kg/5 days dosed through mini-osmotic pump measured after 5 days of occlusion for 8 mins by immunohistochemical staining relative to control. Format: functional, organism-based. In a few lines: (§3)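 Male Wistar rats under halothane; compound (180 µg·kg−1·5 days−1) or 0.2% fatty-acid-free BSA vehicle given by subcutaneous pump implanted 35–60 min before ischemia. Vertebral arteries ligated, both carotids occluded 8 min at ~37.5 °C. On day 5, formalin perfusion and paraffin sections (6 µm) of hippocampal CA1 stained with HE or anti-GFAP.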

Data set [8] deals with Rattus norvegicus. The data set is described as follows: Antinociceptive activity in Wistar rat assessed as reduction in somato-somatic C-reflex at 0.2 mg/kg, iv by electromyogram analysis relative to control. It counts as functional, organism-based. Also noted: dose 0.2 mg/kg. In a few lines: as §2
Data set [9] deals with Rattus norvegicus. The data set is described as follows: Neuroprotective effect against transient cerebral ischemia-induced delayed neuronal death in Wistar rat hippocampal CA1 region assessed as reduction in pyknosis and shrinkage of cells at 180 ug/kg/5 days dosed through mini-osmotic pump measured after 5 days of occlusion for 8 mins by hematoxylin/eosin based staining relative to control. It counts as functional, organism-based. In a few lines: as §3

For data set [10], the species on record is Rattus norvegicus. The data set is described as follows: Ratio of natural cPA effective dose to compound effective dose for antinociceptive activity in Wistar rat assessed as reduction in somato-somatic C-reflex. It counts as functional.

SMILES strings stand for the structures. Activity calls are given as the source filed them. The calls are words filed in the database; no cut-off is given here. Where only a bound is given, the exact number is not on record here.

One may read the inhibition as how much of the control response was suppressed. Compound `CCCCCC/C=C\CCCCCCCC(=O)OC[C@@H]1CSP(=O)(O)O1` returned an inhibition in [1] of 40%.
Regarding `CCCCCC/C=C\CCCCCCCC(=O)OC[C@H]1CSP(=O)(O)O1`, the inhibition result in [2] is “Active”.
Broadly, the logP is the decadic logarithm of the partition coefficient of the neutral form, usually between octanol and water. A high value points to higher lipophilicity. For `CCCCCC/C=C\CCCCCCCC(=O)OCC1CSP(=O)(O)O1.CCN(CC)CC` (racemic), the logP in data set [3] was 5.96. Also, in data set [4], the Activity stood at 87%. Also, the inhibition in data set [5] was more than 40%. The outcome in data set [6] was inactive. The outcome in data set [7], in [8] and in data set [9] was Active.
For the compound `CCCCCC/C=C\CCCCCCCC(=O)OCC1COP(=O)([O-])C1.[Na+]` (racemic), the Activity in [4] came to 83%. Also, in data set [10], the “fold change (FC)” value worked out at 10. Besides, the inhibition result in [2] was “Active”.
`CCCCCCCC/C=C\CCCCCCCC(=O)OCC1CSP(=O)(O)O1` (racemic): the inhibition in [5] was more than 40%.
With `CCCCCCCCCCCCCCCC(=O)OCC1CSP(=O)(O)O1` (racemic), in [5], the inhibition was more than 40%.
`CCCCCCCCCCCCCCCCCC(=O)OCC1CSP(=O)(O)O1` (racemic): in [5], the inhibition was more than 40%.
